# Arr AP2 block: blocks beta-arrestin peptide binding to AP2 adaptin | 340,000 compounds, 0.31% hits | inhibition, % at 10 µM | FITC-arrestin peptide / GST-AP2 beads, flow cytometry; AP2 beta2 appendage carries R879A mutation;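 active = inhibition above a set limit, near 3 SD of compounds lacking own fluorescence, cut at about 54% in these data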;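 note: plate controls were DMSO wells for no effect and 5 µM unlabelled arrestin peptide for full effect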
#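 System: GST-AP2 R879A glutathione beads. Medium: PBS with 0.05% Tween 20 and 0.1% BSA. Also added: FITC-arrestin peptide, 50 nM. Incubation: 12 min plus 1 h, RT. Measured by: high-throughput flow cytometry of beads, ex 488, em 535 nm. Evaluation: percent drop in bead-associated FITC signal.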
# Rtt109 HAT inh: blocks Candida albicans Rtt109/Vps75 acetyltransferase activity. purified Rtt109/Vps75, ThioGlo CoA-SH fluorescence, 4 h. 330,000 compounds, 0.16% hits. Q5AAJ8. inhibition, % at 34.9 µM;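 active = inhibition of at least 50% in every replicate; inconclusive = best replicate reaches 50% inhibition but some replicates fall short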
# Target sequence (Q5AAJ8 whole entry, looked up): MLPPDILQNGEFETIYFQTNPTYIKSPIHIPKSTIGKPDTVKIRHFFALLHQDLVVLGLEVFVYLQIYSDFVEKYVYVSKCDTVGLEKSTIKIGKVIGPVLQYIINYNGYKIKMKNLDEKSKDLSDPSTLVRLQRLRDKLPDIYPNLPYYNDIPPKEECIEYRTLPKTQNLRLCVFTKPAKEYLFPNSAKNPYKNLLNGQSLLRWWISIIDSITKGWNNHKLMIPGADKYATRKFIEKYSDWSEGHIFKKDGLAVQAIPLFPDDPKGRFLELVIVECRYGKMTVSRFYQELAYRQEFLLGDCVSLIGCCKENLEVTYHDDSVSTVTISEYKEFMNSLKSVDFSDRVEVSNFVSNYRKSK
# Env fusion inh: HIV envelope-mediated fusion inhibition. HeLa-JRFL Env/CEM21 cell fusion, luciferase. inhibition, % at 12.3 µM. 360,000 compounds, 1.1% hits. AID 651610;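 active = mean replicate inhibition score of at least 50 and every replicate individually at or above 50; inconclusive = only one of the two criteria met; inactive = mean below 50 and not all replicates reaching 50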;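 note: 0% = plate neutral controls and 100% = maraviroc near 300 nM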
# Glyco luc inh: N-linked glycosylation inhibition; reporter increase, % at 12.5 µM; 360,000 compounds, 0.23% hits; D54 ERlucT glycosylation luciferase reporter, 24 h; percent of 100 nM tunicamycin response;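 active = mean luciferase reporter signal, scaled so untreated is 0 and the glycosylation-blocking control 100, at or above a set limit in every replicate; inconclusive = mean reaches the limit but not every replicate does; inactive = mean below the limit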;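 note: luciferase carries N-glycosylation sites so blocking glycosylation raises the light; 0% = median of neutral control wells and 100% = median of 100 nM tunicamycin wells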
# PAX8 reporter: lowers PAX8-driven luciferase in RMG-I cells; RMG-I TPO-luciferase reporter, SteadyGlo, 24 h; AID 652154; 360,000 compounds, 1.2% hits; inhibition, % at 12.6 µM;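 active = mean replicate inhibition at least 60% with every replicate also reaching 60%; inconclusive = only one of the two criteria is met; inactive = mean below 60% and not all replicates reaching 60%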;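 note: luciferase light reporting Pax8 driven TPO promoter activity; plate controls were median of neutral control wells for no effect and mitoxantrone controls for full effect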
# PfHsp90 set2: inhibits growth of yeast expressing Plasmodium falciparum Hsp90 | inhibition, % at 9.4 µM | 310,000 compounds, 0.32% hits | AID 504621 | S. cerevisiae expressing PfHsp90, BacTiter-Glo ATP, 48 h; yeast lacking PDR1 and PDR3 efflux regulators;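 active = every replicate shows inhibition above about 80%, whatever the replicate mean, limit read from the data; inconclusive = mean inhibition reaches the set limit but some replicate falls short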;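 note: 0% = DMSO neutral controls and 100% = 20 µM radicicol positive controls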
# Starred values were filed as active, the others as inactive; ? = inconclusive; nt = not tested or not shown; ! = a repeat was not active; [ ] = remark or other dose. Shown are actives, neighbours in structure and some others; about 2.3% of the full set was active somewhere.
SMILES,Arr AP2 block,Rtt109 HAT inh,Env fusion inh,Glyco luc inh,PAX8 reporter,PfHsp90 set2
Cc1ccsc1/C=N/Nc1ccc(C(=O)O)cc1,-4,-6,52,-23,78*,-9
Cc1ccc(S(=O)(=O)NCC23C=CC(O2)C2C(=O)N(c4ccccc4)C(=O)C23)cc1 (centres undefined),23,5,nt,1,nt,106*
O=C(Nc1ccon1)c1ccc(N2CCCCC2)c([N+](=O)[O-])c1,1,nt,-71,-5,-200,7
COc1ccc(Nc2c3c(nc4ccccc24)CCC3)cc1,1,5,35,5,33,-4
C=CCn1c(SCC(=O)Nc2ccccc2OC)nc2c([nH]c3ccccc32)c1=O,0,-4,63*,nt,26,33
C[C@H](CO)N1C[C@H](C)[C@@H](CN(C)C(=O)Nc2ccc(C(F)(F)F)cc2)OCCCC[C@H](C)Oc2ccc(NC(=O)c3ccccc3)cc2C1=O,nt,nt,61*[16.7 µM],nt,1,nt
Oc1ccc(Cl)cc1Sc1cc(Cl)ccc1O,47,?,nt,-4,-7,102*
O=C(c1ccc2ncsc2c1)N1CCN(c2nc3ccccc3s2)CC1,-5,-8,76*,-1,20,33
COc1ccc(C(=O)C[n+]2cc(-c3ccc(OC)cc3)n3c2CCCC3)cc1,8,-8,-20,0,72*!,-19
COc1cccc(S(=O)(=O)N2C[C@@H]3N[C@H](C2)C3c2ccc(-c3cccc(C)c3)cc2)c1 (some centres undefined),nt,nt,nt,nt,69*!,nt
C[C@H](CO)N1C[C@H](C)[C@@H](CN(C)S(=O)(=O)c2cccs2)OCCCC[C@H](C)Oc2ccc(NS(=O)(=O)c3ccc(Cl)cc3)cc2C1=O,nt,nt,13[16.7 µM],nt,100*,nt
CCOC(=O)[C@]12CCCC=C1N(Cc1cccc3ccccc13)C(=O)[C@H](CC(=O)N1CCN(C(=O)c3ccco3)CC1)C2,nt,nt,-4,nt,85*,nt
O=C(CN1CCCc2ccccc21)NCc1ccc2c(c1)OCO2,4,64*,13,1,nt,-15
COc1ccc(-c2cc(NC=O)c3ncc(-c4cc(OC)c(OC)c(OC)c4)n3c2)cc1,nt,nt,-103,14,72*,nt
COc1ccc(-c2ccc3c(c2)[C@@H]2[C@@H](CCN2C(=O)C2CCCC2)[C@H](CO)N3C)cc1,nt,nt,28[16.7 µM],nt,76*,nt
Cc1noc(C)c1S(=O)(=O)Nc1ccc2c(c1)CC(=O)N([C@@H](C)CO)C[C@@H](C)[C@H](CN(C)S(=O)(=O)c1ccc(Cl)cc1)O2,nt,nt,1[16.7 µM],nt,5,nt
CSCc1cc(N2CCOCC2)nc(SCc2ccc(Cl)c(Cl)c2)n1,12,-7,63*,-4,nt,-11
Cc1nnsc1S(=O)c1ccc(Cl)cc1 (centres undefined),10,nt,-1,1,7,10
CC(=O)c1sc(NC(=O)CCS(=O)(=O)c2ccccc2)nc1C,-5,-1,0,-10,44,-5
Cc1cccc(Nc2nc(NCc3ccco3)c3ccccc3n2)c1,1,14,30,-7,nt,-37
O=C(NCC[C@H]1CC[C@H](NC(=O)c2cccnc2)[C@H](CO)O1)Nc1ccc(F)cc1,nt,nt,-24[16.7 µM],nt,1,nt
COC(=O)C1=C(C)N(Cc2ccc(Cl)cc2)C(=S)NC1c1ccc(Cl)cc1 (centres undefined),nt,nt,61*,nt,-14,nt
COc1ccc(C)cc1S(=O)(=O)Nc1cccc(-c2cn3cccnc3n2)c1,6,-1,3,-2,9,-10
COc1ccc(S(=O)(=O)N[C@H]2CC[C@H](CCn3cc(-c4ccccc4F)nn3)O[C@@H]2CO)cc1,nt,nt,?,nt,26,nt

# Screening results from PubChem.
